The list is not random: actives were taken first. Their share in the collection is about 2.4%.
dFosB act-1: activators of delta FosB homodimer, primary screen, biochemical, fluorescence polarization, TAMRA-CDK5 oligo, single point | Protein FosB (Mus musculus), P13346 | purified delta FosB; percent of positive-control signal above neutral wells | activation, % at 25 µM | hit rate 0.99% among 340,000;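 active = mean activation above about 17%, with every replicate also reaching it, limit read from the data, passing the limit was not always enough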
INS-1E GSIS act: GLuc luminescence reporter in INS-1E cells, primary screen for activators of glucose-dependent secretion of insulin | activation, % at 16.6 µM | AID 743287, 2014 | hit rate 0.61% among 370,000 | INS-1E GLuc reporter insulin secretion, 2-3 h;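 active = lowest replicate activation of at least 40%, so every replicate reaches that level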;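 also: 0% = median of neutral control wells and 100% = median of IBMX positive control wells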
miR-122 sensor: miR-122 Renilla sensor signal increase in Huh7, primary screen, miR-122 inhibitor project, cell-based, single point, plate reader; Huh7 miR-122 Renilla luciferase sensor, 48 h; neutral wells = 0, positive control = 100; hit rate 0.3% among 340,000; activation (reporter increase), % at 12.5 µM;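 active = mean replicate activation score at least 90 and every replicate individually at or above 90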;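 also: higher luciferase means less miR-122 activity so hits act as miR-122 inhibitors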
Cneo AK release: Cryptococcus neoformans cell lysis inducers, primary screen, AK release luminescence, single concentration | C. neoformans lysis, adenylate kinase release luminescence, 4 h; normalised: neutral wells 0, clomiphene wells 100 | lysis activity, % at 15 µM | hit rate 0.2% among 360,000 | AID 651654, 2012;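 active = mean lysis activity across replicates of at least 80%, whatever share of replicates individually reach that level; inactive = mean lysis activity below 80%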
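Test system: log-phase Cryptococcus neoformans yeast cells. Input: 5 × 10^6 yeast cells/mL. Medium: fresh YPD growth medium. Doses: single dose. Incubation: static 4 h at 37 °C with compound, 1 h detection. Measured by: luminescent adenylate kinase detection reagent. Read-out: signal increase indicating cell lysis. Benchmarks: Clomiphene.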
HIV Env fusion: inhibitors of HIV-1 Env-driven cell-cell fusion, primary screen, HeLa-JRFL effector, CEM21 target cells, luciferase. inhibition, % at 12.3 µM. hit rate 1.1% among 360,000. AID 651610, 2012;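 active = mean replicate inhibition score of at least 50 and every replicate individually at or above 50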;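 also: 0% = plate neutral controls and 100% = maraviroc near 300 nM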
Rtt109 HAT inh: inhibitors of C. albicans Rtt109/Vps75 HAT, primary screen, biochemical, ThioGlo CoA-SH fluorescence, plate reader; hit rate 0.16% among 330,000; inhibition, % at 34.9 µM; purified Rtt109/Vps75, 4 h; Histone acetyltransferase RTT109 (Candida albicans (strain SC5314 / ATCC MYA-2876)), …; AID 540336, 2011;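 active = inhibition of at least 50% in every replicate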
Target sequence (Q5AAJ8 whole entry, looked up): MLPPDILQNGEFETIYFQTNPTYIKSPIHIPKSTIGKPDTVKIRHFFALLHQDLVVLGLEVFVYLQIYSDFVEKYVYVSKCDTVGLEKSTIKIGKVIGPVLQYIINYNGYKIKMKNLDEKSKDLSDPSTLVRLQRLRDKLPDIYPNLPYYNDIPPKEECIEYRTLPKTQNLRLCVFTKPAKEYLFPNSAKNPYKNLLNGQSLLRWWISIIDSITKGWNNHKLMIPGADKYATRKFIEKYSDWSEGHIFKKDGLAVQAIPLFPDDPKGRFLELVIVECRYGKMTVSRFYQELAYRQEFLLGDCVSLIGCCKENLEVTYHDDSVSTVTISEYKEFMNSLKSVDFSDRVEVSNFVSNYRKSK
dFosB act-2: activators of mouse delta FosB DNA binding, confirmation, biochemical, fluorescence polarization, TAMRA-CDK5 oligo, cherry-picked samples | shares compounds with dFosB act-1 | purified delta FosB; normalised: neutral wells 0, positive control 100 | activation, % at 24.9 µM | 2,400 tested, under 10 active;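 active = highest replicate activation at or above 34% and every replicate reaching that threshold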;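 also: higher polarization means more probe DNA bound by delta FosB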
The depositor's hits bear a star; ? = inconclusive; / = not tested or not shown; [ ] = remark or other dose.

SMILES	dFosB act-1	INS-1E GSIS act	miR-122 sensor	Cneo AK release	HIV Env fusion	Rtt109 HAT inh	dFosB act-2
C[C@@H]1CN([C@@H](C)CO)C(=O)Cc2cc(NS(=O)(=O)c3ccc(F)cc3)ccc2O[C@@H]1CN(C)Cc1ccc(Cl)c(Cl)c1	/	5	-4[16.7 µM]	/	-5[16.7 µM]	/	/
COc1ccc2c3c(n(C)c2c1)[C@@H](CO)N(Cc1ccccc1F)CC31CCN(C(=O)C2CCC2)CC1	/	-8	/	/	/	/	/
CC(C)Cc1nnc(NC(=O)CCC(=O)NCc2ccccc2Cl)s1	19*	16	/	/	11	-1	8
COc1ccc2cc(CN(CC3COCCO3)S(=O)(=O)c3ccc(Cl)cc3)c(=O)[nH]c2c1 (configuration not stated)	39*	/	-1	1	/	-9	-1
C[C@@H]1CCCCO[C@@H](CN(C)S(=O)(=O)c2cccs2)[C@H](C)CN([C@@H](C)CO)C(=O)c2cc(NC(=O)Nc3ccccc3)ccc2O1	/	18	-1[16.7 µM]	-6	?	/	/
CC(C)C(OC(=O)c1cc2c(s1)CCCCC2)C(=O)NC(N)=O (configuration not stated)	26*	6	1	/	-15	-2	5
CCOC(=O)c1c(C)[nH]c(C(=O)OCC(=O)NCc2ccc(OC)c(OC)c2)c1C	5	5	-12	-1	50	10	/
O=C(CCC(=O)Nc1ccc(Cl)cc1Cl)NNC(=O)Nc1ccccc1	34*	-8	-5	/	-13	3	1
COc1ccc(N2CCN(CCCNC(=O)C3CCC(CNc4nc(=S)[nH]c5ccccc45)CC3)CC2)cc1 (configuration not stated)	-1	-15	/	/	25	-10	/
Cc1ccc(-c2nc(NC(=O)CSc3nnc(C)s3)ns2)cc1	27*	10	-4	-1	14	-11	-10
COc1ccc(S(=O)(=O)Nc2ccc3c(c2)CC(=O)N([C@H](C)CO)C[C@H](C)[C@@H](CN(C)S(=O)(=O)c2ccc(C)cc2)O3)cc1	/	-6	-8[16.7 µM]	-6	-1[16.7 µM]	/	/
Cc1ccc(C(=O)CSc2ncn[nH]2)cc1	-5	/	-7	3	-10	8	/
COc1ccc(Nc2nc(Nc3ccc(OC)cc3)nc(SC3=NCCS3)n2)cc1	37*	11	-11	3	-82	-2	4
Cc1ccc2[nH]c3c(=O)n(CC(=O)NCc4ccco4)ncc3c2c1	26*	10	0	0	0	-1	2
Cc1c(C(=O)Nc2ccc(F)cc2)cn2c(nc3ccccc32)c1C#N	33*	1	7	0	-6	-16	-1
CS(=O)(=O)c1cccc(C(=O)Nc2ccc(-c3nc4ccccc4[nH]3)cc2)c1	37*	12	24	0	-34	-1	8
CC(C)c1nc(SCC(=O)Nc2ccc3c(c2)OCCO3)c2c(=O)n(C)c(=O)n(C)c2n1	24*	/	-5	-1	-21	-5	8
Cc1occc1C(=O)NNC(=O)Nc1ccc(Cl)c(Cl)c1	-7	-6	5	0	-5	-5	/
C[C@@H]1CN([C@H](C)CO)S(=O)(=O)c2ccc(Br)cc2O[C@@H]1CN(C)Cc1ccccc1	/	-9	-3[16.7 µM]	0	-23[16.7 µM]	/	/
CCOc1ccc(NS(=O)(=O)c2ccc(C(=O)NCC(c3ccc(OC)cc3)N3CCCC3)cc2)cc1 (configuration not stated)	24*	-7	/	-2	1	6	6
CNC[C@@H]1Oc2ncccc2C(=O)N(C)C[C@@H]1C	/	-6	/	/	/	/	/
O=C(Nc1ccc(Oc2ccccc2)cc1)c1ccc(Cn2c(=O)[nH]c3ccsc3c2=O)cc1	62*	16	8	-4	-134	13	7
Cc1ccc(NCc2nnc(SCC(=O)c3ccc4c(c3)OCCO4)o2)c(C)c1	29*	-2	/	-2	/	8	2
Cc1cc(OCC(=O)Nc2sc3c(c2C#N)CC(C)(C)NC3(C)C)c(C(C)C)cc1Cl	62*	-3	-8	2	32	-6	-1
NC(=O)CC(NC(=O)Cc1ccc(Br)cc1)c1ccc(NCc2ccc(F)cc2)c([N+](=O)[O-])c1 (configuration not stated)	53*	/	8	6	/	4	8
SMILES	dFosB act-1	INS-1E GSIS act	miR-122 sensor	Cneo AK release	HIV Env fusion	Rtt109 HAT inh	dFosB act-2
COc1ccc2cc1Oc1ccc(cc1)C[C@H]1c3cc(c(OC)cc3CCN1C)Oc1c(OC)c(OC)cc3c1[C@H](C2)N(C)CC3	26*	/	0	7	-42	25	?
C#CCOCCOCCOCCNc1nc(N2CCN(C(=O)[C@H](CCCCN)n3cc(CN)nn3)CC2)nc(N2CCN(C(=O)[C@H](CCCCN)n3cc([C@@H](N)[C@H](C)CC)nn3)CC2)n1	43*	1	-6	0	-47	6	-1
CC(Oc1ccc(C(=O)c2ccccc2)cc1)C(=O)Nc1ccc(S(N)(=O)=O)cc1 (configuration not stated)	-10	/	5	/	23	4	/
O=S(=O)(Nc1ccc2c(c1)nc1n2CCN(Cc2ccccc2)C1)c1ccc(Cl)cc1	23*	/	14	-2	-28	/	-9
COc1ccccc1CNC(c1ccccc1)c1ccccc1	-2	7	-5	1	10	-10	/
CN1[C@@H]2c3ccc(-c4ccncc4)c(=O)n3C[C@H]1[C@H](CO)[C@H]2C(=O)Nc1nccs1	/	1	0[16.7 µM]	1	/	/	/
O=C(C[C@H]1CC[C@@H](NC(=O)Nc2ccc(F)cc2)[C@@H](CO)O1)NCc1ccccn1	/	8	/	2	6[16.7 µM]	/	/
C[C@H]1CN([C@@H](C)CO)C(=O)c2cc(C#CCN(C)C)cnc2O[C@@H]1CN(C)Cc1ccc(F)cc1	/	6	-9[16.7 µM]	0	-17[16.7 µM]	/	/
CC(=O)Nc1sc(C)c(C)c1C(=O)OCC(=O)Nc1cc(S(C)(=O)=O)ccc1Cl	56*	56*	-2	0	13	-6	-1
CC(C)NC(=O)N(C)C[C@@H]1Oc2ccc(N(C)C)cc2C(=O)N(C)C[C@H]1C	/	-5	/	/	/	/	/
CCOc1ccccc1N(CC(=O)Nc1ccc(S(=O)(=O)N2CCOCC2)cc1)S(=O)(=O)c1ccccc1	53*	/	3	16	/	-19	0
COc1ccc(N(C(=O)c2snc(C(N)=O)c2N)C(C(=O)NC2CCCC2)c2ccc(F)cc2)c(OC)c1 (configuration not stated)	32*	-1	/	1	12	3	-7
OC[C@@H]1[C@@H](c2ccc(C#Cc3ccccc3)cc2)[C@@H]2CN(Cc3ccccn3)CCCCN12	/	-20	/	/	/	/	/
CCS(=O)(=O)N[C@H]1CC[C@H](CC(=O)Nc2ccc(-c3ccccc3)cc2)O[C@@H]1CO	/	11	19[16.7 µM]	1	-3[16.7 µM]	/	/
CCOc1ccc(-n2nc3ccc(NC(=O)c4ccc5c(c4)OCCO5)cc3n2)cc1	99*	-3	5	/	/	/	-10

Screening results as filed in PubChem BioAssay.
